Test results from article PMC6560633 (Journal of the American Chemical Society, 2018).
Read-outs that look alike come from different tables or passages of the source.

How the values were obtained:
[1] = Stability of Ba^2+ complexes in the presence of hydroxyapatite, GFAAS; type: physicochemical; settings: HAP suspension, pH 7.6 buffer, after 20 h; 1.1 equiv L, 1.0 equiv Ba^2+
[2] = Kinetic inertness: La^3+ transmetalation challenge of Ba–L complexes, UV-vis; type: physicochemical; settings: 1000 equiv of La^3+, RT, pH 7.3
[3] = I = 0.1 M KCl, cited from earlier work
[4] = Stability constants of Ca^2+ complexes by pH-potentiometry; type: binding; settings: I = 0.1 M KCl; for log KʹCa (conditional stability constant): pH 7.4, 25 °C; for pCa: −log [M^2+]free, [M^2+] = 10^−6 M, [L] = 10^−5 M, pH 7.4; for pCa / log KCaL / log KCaHL: 25 °C; for log KCaHL: protonation constant of the Ca^2+ complex
[5] = cited from earlier work; for log KCaHL: protonation constant of the Ca^2+ complex
[6] = Stability constants of Sr^2+ complexes by pH-potentiometry; type: binding; settings: I = 0.1 M KCl; for log KʹSr (conditional stability constant): pH 7.4, 25 °C; for pSr: −log [M^2+]free, [M^2+] = 10^−6 M, [L] = 10^−5 M, pH 7.4
[7] = cited from earlier work
[8] = Stability constants of Ba^2+ complexes by pH-potentiometry; type: binding; settings: for selectivity for Ba^2+ over Ca^2+ (ratio of pM values) / selectivity for Ba^2+ over Sr^2+ (ratio of pM values) / pBa / major species present in solution of Ba^2+ and ligand: pH 7.4; for log KʹBa (conditional stability constant): pH 7.4, 25 °C; for log KʹBa (conditional stability constant) / pBa / log KBaL / major species present in solution of Ba^2+ and ligand / log KBaH2L / log KBaHL: I = 0.1 M KCl; for pBa: −log [M^2+]free, [M^2+] = 10^−6 M, [L] = 10^−5 M; for pBa / log KBaL / major species present in solution of Ba^2+ and ligand / log KBaH2L / log KBaHL: 25 °C; for major species present in solution of Ba^2+ and ligand: [Ba^2+]tot = [L]tot = 1.0 mM; for log KBaH2L / log KBaHL: protonation constant of the Ba^2+ complex
[9] = cited from earlier work; for log KSrHL: protonation constant of the Sr^2+ complex
[10] = Dissolution of BaSO4 suspension by ligand, GFAAS
Method in brief: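 BaSO4 was formed in pH 8 NaHCO3 from Ba(NO3)2 (4.53 mM) and excess Na2SO4 (13.48 mM), then ligand (5 mM) was added at RT. Dissolved barium was measured by GFAAS after 10, 20 and 30 min. A second series used pH 11 […] buffer and was sampled at 5 and 30 min. Results are reported as percent of BaSO4 dissolved.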

[11] = Dissolution of crude barite ore in columns, ligand efficiency by GFAAS; settings: barite 3 g, soak 1 h
[12] = Ligand protonation constants by pH-potentiometric titration; type: physicochemical; settings: for log Ka1 / log Ka2 / log Ka3 / log Ka4: 25 °C, I = 0.1 M KCl; for existence of fully deprotonated ligand in solution: speciation
Method in brief: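 Protonation constants came from pH-potentiometric titration at 25 °C in 0.1 M KCl. The fraction of each protonated or deprotonated ligand species in solution was calculated from the fitted constants using species distribution diagrams. Overall ligand basicity was taken as the sum of the log Ka values.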

[13] = pH 8 NaHCO3, RT, ligand 5 mM, 30 min
[14] = I = 0.1 M KNO3, bracketed value
[15] = protonation constant of the Sr^2+ complex, 25 °C

Row | Structure (SMILES) | log KʹCa (conditional stability constant) [4] | log KʹSr (conditional stability constant) [6] | log KʹBa (conditional stability constant) [8] | log KCaL [4] | overall basicity (sum of log Ka values) [12] | log Ka1 [12] | log Ka2 [12] | log Ka3 [12] | log Ka4 [12] | log KSrL ([6]; 25 °C) | log KSrHL [6, 15] | log KBaL [8] | major species present in solution of Ba^2+ and ligand [8] | log KBaH2L [8] | pCa [4] | pSr ([6]; 25 °C) | selectivity for Ba^2+ over Ca^2+ (ratio of pM values) [8] | selectivity for Ba^2+ over Sr^2+ (ratio of pM values) [8] | pBa [8] | BaSO4 dissolved [10, 13] | further results
1 | O=C([O-])c1cccc(CN2CCOCCOCCN(Cc3cccc(C(=O)[O-])n3)CCOCCOCC2)n1.[Ba+2] [Ba–macropa] |  |  |  |  |  |  |  |  |  |  |  |  |  |  |  |  |  |  |  |  | Ba^2+ retained in the liquid phase (intact complex) [1]: 82%; half-life (t½) of substitution of Ba^2+ with La^3+ [2]: 5.45 ± 0.20 min
2 | O=C(O)CN1CCN(CC(=O)O)CCN(CC(=O)O)CCN(CC(=O)O)CC1 [DOTA, reference compound] | 10.34 | 8.35 | 5.72 |  |  |  |  |  |  |  |  |  |  |  | 11.29 | 9.30 | < 1 fold | < 1 fold | 6.76 | 40% | log Ka1 [3]: 11.14; log Ka2 [3]: 9.69; log Ka3 [3]: 4.85; log Ka4 [3]: 3.95; log KCaHL ([5]; I = 0.1 M KCl): 3.60; log KBaL ([7]; I = 0.1 M KCl): 11.75; log KSrHL ([9]; I = 0.1 M KCl): 4.52; BaSO4 dissolved ([10]; pH 11 NaCO3 buffer, 30 min): 75%
3 | O=C(O)CN(CCN(CC(=O)O)CC(=O)O)CCN(CC(=O)O)CC(=O)O [DTPA, reference compound] | 7.63 | 5.53 | 4.63 |  |  |  |  |  |  |  |  |  |  |  | 8.59 | 6.61 | < 1 fold | < 1 fold | 6.15 | 40% | log Ka1 [3]: 10.34; log Ka2 [3]: 8.59; log Ka3 [3]: 4.25; log Ka4 [3]: 2.71; log Ka5 [3]: 2.18; ligand efficiency (percent of ligand saturated with Ba^2+) ([11]; pH 8, ~48 mM ligand): 2%; ligand efficiency (percent of ligand saturated with Ba^2+) ([11]; pH 11, ~48 mM ligand): 17%; log KCaL ([5]; I = 0.1 M KCl): 11.77; log KCaHL [5]: 6.10; log KBaL [7]: 8.78; log KBaHL ([7]; protonation constant of the Ba^2+ complex): 5.34; log KSrL [9]: 9.68; log KSrHL [9]: 5.4; BaSO4 dissolved ([10]; pH 11 NaCO3 buffer, 5 min): nearly all
4 | O=C(O)c1cccc(CN2CCOCCOCCN(Cc3cccc(C(=O)O)n3)CCOCCOCC2)n1 [macropa] | 5.42 | 9.07 | 10.74 | 5.79(1) | 19.99 | 7.41 | 6.899 | 3.23(1) | 2.45(5) | 9.442(4) | 3.35(8) | 11.11(4) | ML species | 2.49(7) | 6.54 | 10.02 | 1.79 fold | 1.17 fold | 11.69 | complete dissolution | log Ka1 ([3]; parenthetic value): 7.41; log Ka2 ([3]; parenthetic value): 6.85; log Ka3 ([3]; parenthetic value): 3.32; log Ka4 ([3]; parenthetic value): 2.36; log Ka5 ([3]; parenthetic value): (1.69); ligand efficiency (percent of ligand saturated with Ba^2+) ([11]; pH 8, ~48 mM ligand): 40%; ligand efficiency (percent of ligand saturated with Ba^2+) ([11]; pH 11, ~48 mM ligand): 40%; log KCaL [5, 14]: 5.25; log Ka1 ([12]; listed as macropa^2−): 7.41(1); log Ka2 ([12]; listed as macropa^2−): 6.899(3); fraction of ligand fully deprotonated (L^2–) ([12]; pH 7.4): 43%; Ba^2+ bound by ligand ([8]; pH 4.0): 90%; Ba^2+ complexed by ligand ([8]; pH 5.1): 99%; log KBaHL [8]: 3.76(2); log KSrL [9, 14]: 9.57; BaSO4 dissolved ([10]; pH 8 NaHCO3, RT, ligand 5 mM, 10 min): 78%; BaSO4 dissolved ([10]; pH 11 NaCO3 buffer, 5 min): > 95%

Now from value to compound, other results behind:

Row | log KʹCa (conditional stability constant) [4] | log KʹSr (conditional stability constant) [6] | log KʹBa (conditional stability constant) [8] | log KCaL [4] | overall basicity (sum of log Ka values) [12] | log Ka1 [12] | log Ka2 [12] | log Ka3 [12] | log Ka4 [12] | log KSrL ([6]; 25 °C) | log KSrHL [6, 15] | log KBaL [8] | major species present in solution of Ba^2+ and ligand [8] | log KBaH2L [8] | Structure (SMILES) | pCa [4] | pSr ([6]; 25 °C) | selectivity for Ba^2+ over Ca^2+ (ratio of pM values) [8] | selectivity for Ba^2+ over Sr^2+ (ratio of pM values) [8] | pBa [8] | BaSO4 dissolved [10, 13] | further results
5 | 3.94 | 7.54 | 10.05 | 5.90(4) | 27.69 | 10.33 | 7.15 | 6.97 | 3.24(4) | 9.19(5) | 8.92(2) | 10.87(2) | MHL species | 3.28(2) | O=C(O)c1cccc(CN2CCOCCOCCN(Cc3ccc4cccc(O)c4n3)CCOCCOCC2)n1 [macropaquin] | 6.04 | 8.50 |  |  | 11.01 | 95% | log KCaHL [4]: 8.59(2); log Ka1 ([12]; listed as macropaquin^2−): 10.33(4); log Ka2 ([12]; listed as macropaquin^2−): 7.15(3); log Ka3 ([12]; listed as macropaquin^2−): 6.97(2); fraction of ligand as monoprotonated species HL^– ([12]; pH 7.4): 56%; existence of fully deprotonated ligand in solution [12]: do not exist in solution below pH 8; log KBaHL [8]: 9.76(2)
6 | 3.19 | 5.64 | 8.76 | 6.04(8) | 32.14 | 9.34 | 9.43 | 6.75 | 6.62 | 8.62(2) | 8.34(4) | 10.44(6) | MH2L species | 7.80(2) | O=S(=O)(O)c1ccc(O)c2nc(CN3CCOCCOCCN(Cc4ccc5c(S(=O)(=O)O)ccc(O)c5n4)CCOCCOCC3)ccc12 [macroquin–SO3] | 6.01 | 6.70 |  |  | 9.72 |  | log KCaHL [4]: 8.60(4); log Ka1 ([12]; listed as macroquin–SO3^4−): 9.34(4); log Ka2 ([12]; listed as macroquin–SO3^4−): 9.43(1); log Ka3 ([12]; listed as macroquin–SO3^4−): 6.75(4); log Ka4 ([12]; listed as macroquin–SO3^4−): 6.62(4); fraction of ligand as H2L^2– ([12]; pH 7.4): 78%; existence of fully deprotonated ligand in solution [12]: do not exist in solution below pH 8; log KSrH2L [6, 15]: 6.920(3); log KBaHL [8]: 9.24(7)
